From ChEMBL document CHEMBL3124904, “Second-generation derivatives of the eukaryotic translation initiation inhibitor pateamine A targeting eIF4A as potential anticancer agents” (Bioorg Med Chem, 2014) come the findings set out here.

Data set [1] is described as follows: Half life in RPMI media at 1 uM by HPLC analysis. It is filed as physicochemical. Summed up:
(§1)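 Compound added from DMSO stock to pre-heated RPMI 1640 (1.8 mL) plus 0.2 mL human AB male serum or FBS, or to 2 mL RPMI alone, at final 1 or 10 μM. Samples analysed by HPLC at pH 9.5 (formic acid/ammonia in acetonitrile/water), with conversion taken from the substrate/internal standard peak ratio. Run in triplicate; half-lives ± SD.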

For data set [2], the target named is T1, DNA polymerase alpha catalytic subunit (Homo sapiens, UniProt P09884).
T1 sequence (P09884 whole entry): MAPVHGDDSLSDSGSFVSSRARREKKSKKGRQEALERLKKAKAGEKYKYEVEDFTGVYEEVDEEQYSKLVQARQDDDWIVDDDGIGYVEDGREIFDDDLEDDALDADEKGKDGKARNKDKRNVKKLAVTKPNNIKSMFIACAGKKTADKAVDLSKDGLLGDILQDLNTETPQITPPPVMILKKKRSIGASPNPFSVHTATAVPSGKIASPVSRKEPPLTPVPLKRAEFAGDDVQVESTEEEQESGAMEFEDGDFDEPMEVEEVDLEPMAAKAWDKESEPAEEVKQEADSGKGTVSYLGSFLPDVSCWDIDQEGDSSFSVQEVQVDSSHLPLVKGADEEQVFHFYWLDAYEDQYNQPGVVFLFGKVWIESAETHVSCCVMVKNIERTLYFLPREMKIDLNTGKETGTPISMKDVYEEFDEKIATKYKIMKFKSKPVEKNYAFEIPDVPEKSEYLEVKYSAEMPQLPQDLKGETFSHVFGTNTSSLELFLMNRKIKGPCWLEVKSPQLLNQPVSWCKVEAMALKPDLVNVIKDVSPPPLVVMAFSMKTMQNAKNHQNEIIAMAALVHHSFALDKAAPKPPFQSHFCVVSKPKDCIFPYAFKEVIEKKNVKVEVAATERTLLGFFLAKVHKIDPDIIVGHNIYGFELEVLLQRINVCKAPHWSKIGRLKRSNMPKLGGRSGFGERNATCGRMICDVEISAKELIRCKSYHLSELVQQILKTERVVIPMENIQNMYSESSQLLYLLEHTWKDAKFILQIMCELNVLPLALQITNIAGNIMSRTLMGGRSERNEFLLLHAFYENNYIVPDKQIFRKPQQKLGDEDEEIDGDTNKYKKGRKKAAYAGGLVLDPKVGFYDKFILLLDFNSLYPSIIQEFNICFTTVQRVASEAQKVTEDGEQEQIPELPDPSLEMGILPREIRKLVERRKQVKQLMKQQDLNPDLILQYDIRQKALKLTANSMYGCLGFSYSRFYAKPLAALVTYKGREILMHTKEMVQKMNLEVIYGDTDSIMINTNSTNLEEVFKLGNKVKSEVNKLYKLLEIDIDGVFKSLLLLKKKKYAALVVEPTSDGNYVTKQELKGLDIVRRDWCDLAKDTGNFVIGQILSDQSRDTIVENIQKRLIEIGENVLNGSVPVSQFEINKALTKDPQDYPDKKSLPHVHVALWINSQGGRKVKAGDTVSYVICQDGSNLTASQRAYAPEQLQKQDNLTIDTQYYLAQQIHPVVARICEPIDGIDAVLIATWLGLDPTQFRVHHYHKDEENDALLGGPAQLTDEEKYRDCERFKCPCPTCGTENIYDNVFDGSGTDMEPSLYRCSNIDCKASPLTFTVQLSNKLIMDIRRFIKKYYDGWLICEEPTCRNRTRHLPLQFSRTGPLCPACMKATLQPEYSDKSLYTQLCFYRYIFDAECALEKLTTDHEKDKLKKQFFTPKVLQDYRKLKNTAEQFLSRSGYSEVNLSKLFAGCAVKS
Put plainly: Inhibition of DNA polymerase-alpha (unknown origin) assessed as incorporation of Br(d)UTP by colorimetric analysis.

Data set [3] is filed under the species Oryctolagus cuniculus. Put plainly: Inhibition of cap-independent HCV-IRES-induced translation in rabbit reticulocyte lysate at 500 nM after 1.5 hrs by luciferase reporter gene assay. Type of data set: functional. The gist of the method: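 Capped bicistronic reporter mRNA: cap-dependent firefly luciferase first cistron, HCV IRES-driven Renilla second cistron. Transcribed in vitro with SP6 from the BamHI-linearised plasmid. 200 ng RNA translated in rabbit reticulocyte lysate with 70 mM KCl, 2 mM DTT, RNasin and compound in DMSO (5% v/v final), 30 °C for 1.5 h. Dual luciferase readout. Duplicates, 4 independent assays, mean IC50 by curve fit.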
On the technique in general: In a reporter assay the amount or activity of a reporter protein is the signal.

A short description of data set [4]: Selectivity ratio of IC50 for MEF to IC50 for human Jurkat T cells. It is filed as cell-based. As to conditions: mouse (MEF) and human (Jurkat T cells), read-out: Ratio IC50.
For data set [5], the system named is SK-MEL-2. Put plainly: Antiproliferative activity against human SK-MEL-2 cells after 72 hrs by MTT assay in presence of 10% FBS. Type of data set: functional, cell-based. Conditions: SK-MEL-2, 72 h. Summed up: (§2)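 HeLa and SK-MEL2 grown in DMEM, Jurkat in RPMI 1640, each with 10% FBS and penicillin-streptomycin, at 37 °C and 5% CO2. Adherent cells seeded at 2000/well and left to recover overnight; Jurkat seeded at 5000/well with no recovery. Compound added in DMSO (0.1% final), then 72 h incubation and MTT readout.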
In general terms: Tetrazolium assays rely on reduction of a dye to a coloured formazan, in cell work by metabolically active cells.

In data set [6] the test system is HeLa. Put plainly: Antiproliferative activity against human HeLa cells after 72 hrs by MTT assay. Type of data set: functional, cell-based. Summed up: as §2
Data set [7] relates to SK-MEL-2. Put plainly: Antiproliferative activity against human SK-MEL-2 cells after 72 hrs by MTT assay in presence of 5% FBS. As to conditions: SK-MEL-2, 72 h. Type of data set: functional, cell-based. Summed up:
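SK-MEL2 grown with reduced serum (5% FBS) to slow proliferation. Compounds added in DMSO (0.1% final), followed by a 72 h MTT proliferation assay.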

Data set [8] can be described thus: Dissociation constant, pKa of the compound. Type of data set: physicochemical.
A short description of data set [9]: Selectivity ratio of IC50 for MEF to IC50 for human SK-MEL-2 cells. It is filed as cell-based. As to conditions: mouse (MEF) and human (SK-MEL-2 cells), MEF and SK-MEL-2 cells; read-out: Ratio IC50.
Data set [10] relates to MEF. Put plainly: Antiproliferative activity against MEF after 72 hrs by MTT assay. Type of data set: cell-based. Conditions: Mus musculus.
Data set [11] in a line: Half life in RPMI media at 1 uM by HPLC analysis in presence of fetal bovine serum. It is filed as ADME. As to conditions: cattle. Summed up:
as §1

Data set [12] deals with HeLa. Put plainly: Antiproliferative activity against human HeLa cells assessed as DNA synthesis level after 24 hrs by thymidine incorporation assay. Type of data set: functional, cell-based. The gist of the method:
(§3)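 Cells kept at 37 °C, 5% CO2 with penicillin-streptomycin and 10% FBS. Adherent lines seeded at 2000 cells/well and left to recover overnight; Jurkat seeded at 5000 cells/well with no recovery period. Compound added in DMSO (0.1% final, vehicle-only control) at 0.001–100 nM over 10 wells. DNA synthesis read out after 24 h. Mean IC50 from at least 3 independent assays.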
A general note: Uptake of a labelled nucleoside into DNA is a usual measure of proliferation.

For data set [13], the system named is Jurkat. Put plainly: Immunosuppressive activity in human Jurkat T cells assessed as inhibition of IL-2 transcription. Type of data set: functional, cell-based.
Data set [14] relates to SK-MEL-2. Put plainly: Selectivity ratio of IC50 for human SK-MEL-2 cells in presence of 5% FBS to IC50 for human SK-MEL-2 cells in presence of 10% FBS. Type of data set: functional.
Data set [15] can be described thus: Antiproliferative activity against human Jurkat T cells assessed as DNA synthesis level after 24 hrs by thymidine incorporation assay. Type of data set: functional, cell-based. Summed up:
as §3

Data set [16] is described as follows: Antiproliferative activity against BAEC assessed as DNA synthesis level after 24 hrs by thymidine incorporation assay. Conditions: Bos taurus. The gist of the method: as §3

SMILES strings stand for the structures. Active and inactive are the calls of the source. The calls are words filed in the database; no cut-off is given here. Some results are limits rather than exact numbers.

As to `CC(/C=C/C(C)=C/[C@@H]1Cc2nc(cs2)CCCCC(=O)O[C@@H](C)C/C(C)=C/C=C\C(=O)O1)=C\CN(C)C`, the t1/2 in data set [1] came to 5.11 h; in [11], 19.9 h. Moreover, the 50% inhibitory concentration (IC50) (usually the concentration that inhibits the measured activity by half) in data set [2] is 3000 nM; in data set [5], 13 nM; in data set [6], 9.8 nM; in [7], 30 nM; in data set [10], more than 50 nM; in [12], 4.5 nM. In addition, the results for the half-maximal inhibitory concentration (IC50) in data set [13], in data set [15] and in data set [16] were 0.81 nM, 3 nM and 1.97 nM, respectively. Besides, the inhibition result in [3] is “inactive”. Also, the selectivity ratio in data set [4] and in data set [9] was 5 in each case. Moreover, the pKa (usually the pH at which an ionisable group is half protonated) in [8] amounted to 11. Also, in [14], the “Ratio IC50” value is 2.
